For orientation: IC50 means the concentration needed to halve the response being measured. A higher IC50 goes with a need for much substance.

SMILES strings stand for the structures.

This test is described as follows: Inhibition of Saccharomyces cerevisiae alpha-glucosidase using p-nitrophenyl-alpha-D-glucopyranoside as substrate preincubated for 15 mins. Put shortly: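 Yeast enzyme at 0.6 U/mL in 0.1 M potassium phosphate buffer, pH 6.8. It was preincubated at 37 °C with test compound in water containing 0.5% DMSO. The reaction was started with 5.0 mM PNPG solution in the same buffer and incubated at 37 °C. It was stopped with 0.2 M Na2CO3 in phosphate buffer. Released p-nitrophenol was read at 405 nm, with IC50 as the output.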
`COc1cc(O[C@@H]2O[C@H](CO[C@@H]3OC[C@@H](O)[C@H](O)[C@H]3O)[C@@H](O)[C@H](O)[C@H]2O)c2c(=O)c3c(OC)c(O)ccc3oc2c1OC` yielded a half-maximal inhibitory concentration (IC50) of 1500 µM. On to `COc1cc(O[C@@H]2O[C@H](CO[C@@H]3OC[C@@H](O)[C@H](O)[C@H]3O)[C@@H](O)[C@H](O)[C@H]2O)c2c(=O)c3c(OC)c(OC)ccc3oc2c1OC`, for which it took 383 µM to reach half-maximal inhibition (IC50).

Compound `COc1cc(O[C@@H]2O[C@H](CO)[C@@H](O)[C@H](O)[C@H]2O)c2c(=O)c3c(OC)c(O)ccc3oc2c1O` came in with an IC50 of 701 µM. Compound `COc1cc(O[C@@H]2O[C@H](CO[C@@H]3OC[C@@H](O)[C@H](O)[C@H]3O)[C@@H](O)[C@H](O)[C@H]2O)c2c(=O)c3c(OC)ccc(OC)c3oc2c1` yielded an IC50 of 360 µM. Regarding `COc1cc(O[C@@H]2O[C@H](CO[C@@H]3OC[C@@H](O)[C@H](O)[C@H]3O)[C@@H](O)[C@H](O)[C@H]2O)c2c(=O)c3c(OC)c(OC)cc(OC)c3oc2c1`, half-maximal inhibition (IC50) required 371 µM. Then `COc1ccc(O)c2c(=O)c3c(O)cc(O[C@@H]4O[C@H](CO[C@@H]5OC[C@@H](O)[C@H](O)[C@H]5O)[C@@H](O)[C@H](O)[C@H]4O)c(OC)c3oc12`, with 184 µM; and `COc1cc(O[C@@H]2O[C@H](CO[C@@H]3O[C@H](CO)[C@@H](O)[C@H](O)[C@H]3O)[C@@H](O)[C@H](O)[C@H]2O)c2c(=O)c3cccc(OC)c3oc2c1`, with 956 µM.

Consider `COc1cc(O[C@@H]2O[C@H](CO[C@@H]3O[C@H](CO)[C@@H](O)[C@H](O)[C@H]3O)[C@@H](O)[C@H](O)[C@H]2O)c2c(=O)c3c(O)ccc(OC)c3oc2c1`, for which half-maximal inhibition (IC50) was put at 693 µM.

As to `COc1cc(O)c2c(=O)c3c(O)c(O[C@@H]4O[C@H](CO)[C@@H](O)[C@H](O)[C@H]4O[C@@H]4O[C@@H](C)[C@H](O)[C@@H](O)[C@H]4O)ccc3oc2c1`, the IC50 is more than 1720 µM.

`COc1cc(O)c2c(=O)c3c(O[C@@H]4O[C@H](CO)[C@@H](O)[C@H](O)[C@H]4O)c(O[C@@H]4O[C@@H](C)[C@H](O)[C@@H](O)[C@H]4O)ccc3oc2c1`: the IC50 was 714 µM. As to `COc1cc(O[C@@H]2O[C@H](CO[C@@H]3OC[C@@H](O)[C@H](O)[C@H]3O)[C@@H](O)[C@H](O)[C@H]2O)c2c(=O)c3c(O)c(OC)ccc3oc2c1`, inhibition was half-maximal at 451 µM (IC50). Turning to `C[C@H]1O[C@H](O[C@H]2[C@H](O)[C@@H](O)[C@@H](O[C@H]3[C@H](O)[C@@H](O)C(O)O[C@@H]3CO)O[C@@H]2CO)[C@H](O)[C@@H](O)[C@@H]1N[C@H]1C=C(CO)[C@@H](O)[C@H](O)[C@H]1O` (some centres undefined) [ACARBOSE], the IC50 came out at 627 µM. Compound `O=c1c2cc(O)c(O)cc2oc2cc(O)c([C@@H]3O[C@H](CO)[C@@H](O)[C@H](O)[C@H]3O)c(O)c12` [MANGIFERIN] returned an IC50 of 296 µM.

With `COc1cc(O)c2c(=O)c3c(O[C@@H]4O[C@H](CO)[C@@H](O)[C@H](O)[C@H]4O)ccc(O)c3oc2c1` [SWERTIANOLIN], 126 µM corresponded to half-maximal inhibition (IC50). Compared with the last compound, the IC50 is about 2.3-fold lower.

For the origin of these results see ChEMBL document CHEMBL2406974, “Xanthone glycoside constituents of Swertia kouitchensis with α-glucosidase inhibitory activity” (J Nat Prod, 2013).
